Converted amounts (≈) assume the structure as drawn. The source made the active and inactive calls. The calls are words filed in the database; no cut-off is given here.
What was measured:
[1] = tested on: Mus musculus; assay: In vivo antitumor activity against P388 Lymphocytic Leukemia measured as Survivors on day 5 at 200 mg/kg, w.r.t. compound 6; 4/4; type: functional
[2] = tested on: Mus musculus; assay: In vivo antitumor activity against P388 Lymphocytic Leukemia in mice at 400 mg/kg expressed as T/C value w.r.t. compound 6; type: functional
[3] = tested on: Mus musculus; assay: In vivo antitumor activity against P388 Lymphocytic Leukemia measured as Survivors on day 5 at 800 mg/kg, w.r.t. compound 6; 4/4; type: functional
[4] = tested on: Mus musculus; assay: In vivo antitumor activity against P388 Lymphocytic Leukemia in mice at 200 mg/kg expressed as T/C value w.r.t. compound 6; type: functional
[5] = tested on: Mus musculus; assay: In vivo antitumor activity against P388 Lymphocytic Leukemia measured as Survivors on day 5 at 400 mg/kg, w.r.t. compound 6; 4/4; type: functional
[6] = tested on: Mus musculus; assay: In vivo antitumor activity against P388 Lymphocytic Leukemia in mice at 800 mg/kg expressed as T/C value w.r.t. compound 6; type: functional
[7] = tested on: Mus musculus; assay: In vivo antitumor activity against P388 Lymphocytic Leukemia measured as Survivors on day 5 at 1300 mg/kg; 0/6; type: functional
[8] = tested on: Mus musculus; assay: In vivo antitumor activity against P388 Lymphocytic Leukemia measured as Survivors on day 5 at 162.50 mg/kg; 6/6; type: functional; details: dose 162.5 mg/kg
[9] = tested on: Mus musculus; assay: In vivo antitumor activity against P388 Lymphocytic Leukemia measured as Survivors on day 5 at 325 mg/kg; 0/6; type: functional
[10] = tested on: Mus musculus; assay: In vivo antitumor activity against P388 Lymphocytic Leukemia in mice at 325 mg/kg expressed as T/C value); Toxic; type: toxicity, organism-based; set-up: dose 325 mg/kg
[11] = tested on: Mus musculus; assay: In vivo antitumor activity against P388 Lymphocytic Leukemia in mice at 40.60 mg/kg expressed as T/C value (repeat); type: functional; details: dose 40.6 mg/kg
[12] = tested on: Mus musculus; assay: In vivo antitumor activity against P388 Lymphocytic Leukemia measured as survivors on day 5 at 81.25 mg/kg (repeat); 6/6; type: functional
[13] = tested on: Mus musculus; assay: In vivo antitumor activity against P388 Lymphocytic Leukemia measured as survivors on day 5 at 162.50 mg/kg (repeat); 6/6; type: functional; details: dose 162.5 mg/kg
[14] = tested on: Mus musculus; assay: In vivo antitumor activity against P388 Lymphocytic Leukemia measured as survivors on day 5 at 325 mg/kg (repeat); 0/6; type: functional
[15] = tested on: Mus musculus; assay: In vivo antitumor activity against P388 Lymphocytic Leukemia measured as survivors on day 5 at 40.60 mg/kg (repeat); 6/6; type: functional; details: dose 40.6 mg/kg
[16] = tested on: Mus musculus; assay: In vivo antitumor activity against P388 Lymphocytic Leukemia in mice at 1300 mg/kg expressed as T/C value; Toxic; type: toxicity, organism-based; set-up: dose 1300 mg/kg
[17] = tested on: Mus musculus; assay: In vivo antitumor activity against P388 Lymphocytic Leukemia in mice at 162.50 mg/kg expressed as T/C value; type: functional; details: dose 162.5 mg/kg
[18] = tested on: Mus musculus; assay: In vivo antitumor activity against P388 Lymphocytic Leukemia in mice at 162.5 mg/kg expressed as T/C value(repeat); type: functional
[19] = tested on: Mus musculus; assay: In vivo antitumor activity against P388 Lymphocytic Leukemia measured as Survivors on day 5 at 650 mg/kg; 0/6; type: functional
[20] = tested on: Mus musculus; assay: In vivo antitumor activity against P388 Lymphocytic Leukemia in mice at 650 mg/kg expressed as T/C value; Toxic; type: toxicity, organism-based; set-up: dose 650 mg/kg
[21] = tested on: Mus musculus; assay: In vivo antitumor activity against P388 Lymphocytic Leukemia in mice at 81.25 mg/kg expressed as T/C value (repeat); type: functional
[22] = tested on: P388; assay: Weight difference when tested in vivo for antitumor activity against P388 Lymphocytic Leukemia; weight difference expressed as (T-C); type: functional, Mus musculus
[23] = tested on: Mus musculus; assay: Weight difference when tested in vivo for antitumor activity against P388 Lymphocytic Leukemia; weight difference expressed as (T-C); Not active; type: functional, organism-based
[24] = tested on: A204; assay: In vitro cytotoxicity against human A204 Rhabdomyosarcoma cell line; type: functional, cell-based
How it was run: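 A204 human rhabdomyosarcoma soft-agarose colony assay. 10^4 trypsin/EDTA-dissociated cells in 0.3% agarose over a 0.5% agarose base, in DMEM with 10% FCS, at 37 °C and 5% CO2. Compound was applied in an upper medium layer on day 1 for 24 h, then washed out. Colonies >60 µm were counted after 7–9 days by tetrazolium stain and image analysis. Quadruplicates with vehicle controls, at least four concentrations up to 100 or 1000 µg/mL. IC50 from a monoexponential least-squares fit over at least three preparations, mean ± SE.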

[25] = tested on: Mus musculus; assay: In vivo antitumor activity against P388 Lymphocytic Leukemia in mice expressed as T/C value; Toxic
[26] = tested on: Mus musculus; assay: In vivo antitumor activity against P388 Lymphocytic Leukemia measured as Survivors on day 5 at 1500 mg/kg; 6/6; type: functional
[27] = tested on: Mus musculus; assay: In vivo antitumor activity against P388 Lymphocytic Leukemia measured as Survivors on day 5 at 187.5 mg/kg; 6/6; type: functional
[28] = tested on: Mus musculus; assay: In vivo antitumor activity against P388 Lymphocytic Leukemia measured as Survivors on day 5 at 750 mg/kg; 6/6; type: functional
[29] = tested on: Mus musculus; assay: In vivo antitumor activity against P388 Lymphocytic Leukemia in mice at 1500 mg/kg expressed as T/C value; type: functional
[30] = tested on: Mus musculus; assay: In vivo antitumor activity against P388 Lymphocytic Leukemia in mice at 187.5 mg/kg expressed as T/C value; type: functional
[31] = tested on: Mus musculus; assay: In vivo antitumor activity against P388 Lymphocytic Leukemia measured as Survivors on day 5 at 375 mg/kg; 6/6; type: functional
[32] = tested on: Mus musculus; assay: In vivo antitumor activity against P388 Lymphocytic Leukemia in mice at 750 mg/kg expressed as T/C value; type: functional
[33] = tested on: Mus musculus; assay: In vivo antitumor activity against P388 Lymphocytic Leukemia in mice at 375 mg/kg expressed as T/C value
[34] = tested on: Mus musculus; assay: In vivo antitumor activity against P388 Lymphocytic Leukemia measured as Survivors on day 5 at 23 mg/kg; 6/6; type: functional
[35] = tested on: Mus musculus; assay: In vivo antitumor activity against P388 Lymphocytic Leukemia measured as Survivors on day 5 at 11.50 mg/kg; 6/6; type: functional; details: dose 11.5 mg/kg
[36] = tested on: Mus musculus; assay: In vivo antitumor activity against P388 Lymphocytic Leukemia in mice at 46 mg/kg expressed as T/C value; type: functional
[37] = tested on: Mus musculus; assay: In vivo antitumor activity against P388 Lymphocytic Leukemia measured as Survivors on day 5 at 92 mg/kg; 6/6; type: functional
[38] = tested on: Mus musculus; assay: In vivo antitumor activity against P388 Lymphocytic Leukemia in mice at 11.50 mg/kg expressed as T/C value; type: functional; details: dose 11.5 mg/kg
[39] = tested on: Mus musculus; assay: In vivo antitumor activity against P388 Lymphocytic Leukemia in mice at 23 mg/kg expressed as T/C value; type: functional
[40] = tested on: Mus musculus; assay: In vivo antitumor activity against P388 Lymphocytic Leukemia measured as Survivors on day 5 at 46 mg/kg; 6/6; type: functional
[41] = tested on: Mus musculus; assay: In vivo antitumor activity against P388 Lymphocytic Leukemia in mice at 92 mg/kg expressed as T/C value; type: functional
[42] = tested on: Mus musculus; assay: Weight difference when tested in vivo for antitumor activity against P388 Lymphocytic Leukemia; type: functional

`CC(C)C(O)(C(=O)OC1CCN2CCC(CO)C12)C(C)O` (centres undefined) was tested, and the Survivors [1] was 4, the T/C [2] was 123% and the Survivors [3] was 4. For the same compound, the T/C [4] was 126%, the Survivors [5] was 4 and the T/C [6] was 180%.

`CC(C)C(O)(C(=O)OCC1CCN2CC[C@@H](O)[C@@H]12)C(C)O` (some centres undefined) was tested, and the Survivors [7] was 0, the Survivors [8] was 6 and the Survivors [9] was 0. The T/C [10] was “Toxic”, the T/C [11] was 96% and the Survivors [12] was 6. The Survivors [13] was 6, the Survivors [14] was 0 and the Survivors [15] was 6. For the same compound, the T/C [16] was “Toxic”, the T/C [17] was 92% and the T/C [18] was 98%. The Survivors [19] was 0, the T/C [20] was “Toxic” and the T/C [21] was 102%. The Weight difference [22] was 0.5, the Weight difference [23] was “inactive” and the IC50 [24] was 400 µg/mL (≈ 1330 µM). For the same compound, the T/C [25] was “Toxic”.

With `C[C@H]1C(=O)O[C@@H]2CC[N+]3([O-])CC=C(COC(=O)[C@](C)(O)[C@]1(C)O)[C@H]23` (some centres undefined) [MONOCROTALINE N-OXIDE] the IC50 [24] was 721 µg/mL (≈ 2110 µM).

`CC(C)C(O)(C(=O)OCC1CC[N+]2([O-])CC[C@@H](O)[C@@H]12)C(C)O` (some centres undefined) showed a Survivors [26] of 6, a Survivors [27] of 6 and a Survivors [28] of 6. It also gave a T/C [29] of 106%, a T/C [30] of 94% and a Survivors [31] of 6. The T/C [32] was 95%, the IC50 [24] was 320 µg/mL (≈ 1010 µM) and the T/C [33] was 106%.

`CC(C)C(O)(C(=O)O[C@@H]1CCN2CC[C@H](CO)[C@H]12)C(C)O` (some centres undefined) gave a Survivors [34] of 6, a Survivors [35] of 6 and a T/C [36] of 105%. For the same compound, the Survivors [37] was 6, the T/C [38] was 111% and the T/C [39] was 107%. It also gave a Survivors [40] of 6, a T/C [41] of 98% and a Weight difference [42] of -1.2.

Reference: ChEMBL document CHEMBL1124172 (J Med Chem, 1988)
